These results are taken from ChEMBL document CHEMBL1147651, “Orally active 1,2,4-trioxanes: synthesis and antimalarial assessment of a new series of 9-functionalized 3-(1-arylvinyl)-1,2,5-trioxaspiro[5.5]undecanes against multi-drug-resistant plasmodium yoelii nigeriensis in mice” (2006).

The structures appear in SMILES notation.

Format in all cases: functional
The subject of test [1] is Plasmodium yoelii nigeriensis. Put plainly: Antimalarial activity against multidrug-resistant Plasmodium yoelii nigeriensis in mice (Mus musculus) at 96 mg/kg/day peroral dose after 4 days. Particulars: route oral. Put shortly:
(§1)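 Colony-bred Swiss mice (25 ± 1 g) were given 1 × 10⁶ parasitized RBC on day 0. Groups of five were dosed orally from day 0 to 3 in two divided doses daily, 0.1 mL per dose, in groundnut oil (hemisuccinates in 5% NaHCO₃). Parasitemia was read from thin blood smears on days 4–28. % suppression = [(C − T)/C] × 100 against untreated controls. β-Arteether served as positive control.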

Test [2] has as its system Plasmodium yoelii nigeriensis. Put plainly: Antimalarial activity against multidrug-resistant Plasmodium yoelii nigeriensis in mice (Mus musculus) at 48 mg/kg/day peroral dose over 4 days. Particulars: route oral. The method in brief: as §1
Test [3] deals with Plasmodium yoelii nigeriensis. Briefly: Antimalarial activity against multidrug-resistant Plasmodium yoelii nigeriensis in mice (Mus musculus) at 24 mg/kg/day peroral dose after 4 days. The note with it: route oral. The method in brief: as §1
A further test concerns Mus musculus. Put plainly: Survival of mouse at 48 mg/kg/day, po after 28 days. Put shortly: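 Swiss mice (25 ± 1 g) were infected with 1 × 10⁶ parasitized RBC on day 0. Five mice per dose were treated orally on days 0–3, twice daily, in groundnut oil or 5% NaHCO₃. Parasitemia was followed by thin smears to day 28. Protection is the percentage of treated mice surviving beyond day 28. β-Arteether served as positive control.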

For test [4], the system named is Plasmodium yoelii nigeriensis. Briefly: Antimalarial activity against multidrug-resistant Plasmodium yoelii nigeriensis in mice (Mus musculus) at 30 mg/kg/day peroral dose after 4 days. Particulars: route oral.
Test [5] has as its system Plasmodium yoelii nigeriensis. Briefly: Antimalarial activity against multidrug-resistant Plasmodium yoelii nigeriensis in mice (Mus musculus) at 100 mg/kg/day peroral dose after 4 days. The note with it: route oral.

On to `C=C(c1ccc(-c2ccccc2)cc1)C1COC2(CCC(=O)CC2)OO1` (centres undefined), for which the Activity in test [1] is 92%.
The same measure, in the same setting: next, `C=C(c1ccccc1)C1COC2(CCC(=O)CC2)OO1` (centres undefined): 7%; `C=C(c1ccccc1)C1COC2(CCC(O)CC2)OO1` (centres undefined): 78%; `C=C(c1ccc(-c2ccccc2)cc1)C1COC2(CCC(OC(=O)CCC(=O)O)CC2)OO1` (centres undefined): 99%.
Turning to `C=C(c1ccc(-c2ccccc2)cc1)C1COC2(CCC(O)CC2)OO1` (centres undefined), the Activity in test [1] stood at 91%.
Same read-out and setting: next, `C=C(c1ccccc1)C1COC2(CCC(OC(=O)CCC(=O)O)CC2)OO1` (centres undefined): 82%.
For the molecule `C=C(c1ccccc1)C1COC2(CCC(C)(O)CC2)OO1` (centres undefined), the Activity in test [1] is 92%.
Still for that read-out and setting: under `C=C(c1ccccc1)C1COC2(CCC(=C(C)C(=O)OCC)CC2)OO1` (centres undefined) stands 39%.
For the molecule `C=C(c1ccc(-c2ccccc2)cc1)C1COC2(CCC(=C(C)C(=O)OCC)CC2)OO1` (centres undefined), the Activity in test [2] and in test [1] was 100% in each case.
`C=C(c1ccccc1)C1COC2(CCC(O)(c3ccccc3)CC2)OO1` (centres undefined) displayed an Activity in test [1] of 95%.
On to `C=C(c1ccc(Cl)cc1)C1COC2(CCC(=C(C)C(=O)OCC)CC2)OO1` (centres undefined), for which the Activity in test [1] stood at 87%.
Still for that read-out and setting: under `C=C(c1ccc(Cl)cc1)C1COC2(CCC(OC(=O)CCC(=O)O)CC2)OO1` (centres undefined) stands 39%.
With `C=C(c1ccc(Cl)cc1)C1COC2(CCC(=CC(=O)OCC)CC2)OO1` (centres undefined), the Activity in test [2], in test [3] and in test [1] was 100% in each case.
On to `C=C(c1ccc(C)cc1)C1COC2(CCC(OC(=O)CCC(=O)O)CC2)OO1` (centres undefined), for which the Activity in test [1] came out at 97%.
For the molecule `C=C(c1ccc(OC)cc1)C1COC2(CCC(=CC(=O)OCC)CC2)OO1` (centres undefined), the figures for the Activity (in test [2]; in test [1]; in the test on Mus musculus) were 100%, 100% and 40%, respectively.
`C=C(c1ccc(Cl)cc1)C1COC2(CCC(O)CC2)OO1` (centres undefined): the Activity in test [1] amounted to 74%.
Regarding `C=C(c1ccc(C)cc1)C1COC2(CCC(O)CC2)OO1` (centres undefined), the Activity in test [1] was determined as 37%.
`C=C(c1ccc(C2CCCCC2)cc1)C1COC2(CCC(=CC(=O)OCC)CC2)OO1` (centres undefined): the Activity was determined as 100% in test [2], 100% in test [1] and 40% with Mus musculus.
`C=C(c1ccc(C)cc1)C1COC2(CCC(=O)CC2)OO1` (centres undefined) registered an Activity in test [1] of 7%.
The molecule `C=C(c1ccc(Cl)cc1)C1COC2(CCC(=O)CC2)OO1` (centres undefined) yielded an Activity in test [1] of 18%.
Same read-out and setting: next, `C=C(c1ccc(OC)cc1)C1COC2(CCC(=C(C)C(=O)OCC)CC2)OO1` (centres undefined): 18%.
On to `C=C(c1ccc2ccccc2c1)C1COC2(CCC(=CC(=O)OCC)CC2)OO1` (centres undefined), for which the Activity in test [2], in test [3] and in test [1] was 100% each time.
`C=C(c1ccc2ccccc2c1)C1COC2(CCC(=C(C)C(=O)OCC)CC2)OO1` (centres undefined) had an Activity in test [1] of 97%.
Same read-out and setting: under `C=C(c1ccc(C2CCCCC2)cc1)C1COC2(CCC(=O)CC2)OO1` (centres undefined) stands 100%; under `C=C(c1ccc2ccccc2c1)C1COC2(CCC(=O)CC2)OO1` (centres undefined), 15%.
As for `C=C(c1ccccc1)C1COC2(CCC(=CC(=O)OCC)CC2)OO1` (centres undefined), the Activity in test [2] is 100%; in test [3], 99%; in test [1], 100%.
As to `C=C(c1ccc(OC)cc1)C1COC2(CCC(=O)CC2)OO1` (centres undefined), the Activity in test [1] was 32%.
Still for that read-out and setting: under `C=C(c1ccc(C)cc1)C1COC2(CCC(=C(C)C(=O)OCC)CC2)OO1` (centres undefined) stands 100%.
As for `C=C(c1ccc(C)cc1)C1COC2(CCC(=CC(=O)OCC)CC2)OO1` (centres undefined), the Activity in test [2], in test [3] and in test [1] was 100% throughout.
`C=C(c1ccc(C2CCCCC2)cc1)C1COC2(CCC(=C(C)C(=O)OCC)CC2)OO1` (centres undefined) registered an Activity in test [1] of 100%.
For the molecule `C=C(c1ccc(-c2ccccc2)cc1)C1COC2(CCC(=CC(=O)OCC)CC2)OO1` (centres undefined), the Activity was 93% in test [2] and 100% in test [1].
In test [1], `C=C(c1ccccc1)C1COC2(CCC(O)(CC(=O)OCC)CC2)OO1` (stereo in doubt; 24a) yielded an Activity of 87%.
On the same count and under the same terms, under `C=C(c1ccccc1)C1COC2(CCC(O)(CC(=O)OCC)CC2)OO1` (stereo in doubt; 24b) stands 37%.
On the same count and under the same terms, under `C=C(c1ccc(-c2ccccc2)cc1)C1COC2(CCC(O)(CC(=O)OCC)CC2)OO1` (stereo in doubt; 25a) stands 93%; under `C=C(c1ccc(-c2ccccc2)cc1)C1COC2(CCC(O)(CC(=O)OCC)CC2)OO1` (stereo in doubt; 25b), 97%.
The same measure, in the same setting: under `C=C(c1ccc(Cl)cc1)C1COC2(CCC(O)(CC(=O)OCC)CC2)OO1` (stereo in doubt; 26a) stands 31%; under `C=C(c1ccc(Cl)cc1)C1COC2(CCC(O)(CC(=O)OCC)CC2)OO1` (stereo in doubt; 26b), 74%.
Turning to `CCO[C@H]1O[C@@H]2O[C@@]3(C)CC[C@H]4[C@H](C)CC[C@@H]([C@H]1C)[C@@]24OO3` [ARTEMOTIL], the Activity in test [2] and in test [3] was 100% throughout.
For the molecule `CCN(CC)CCCC(C)Nc1ccnc2cc(Cl)ccc12` (centres undefined) [CHLOROQUINE], the Activity in test [4] and in test [5] was 100% each time.
Consider `CCCCN(CCCC)CCC(O)c1cc2c(Cl)cc(Cl)cc2c2cc(C(F)(F)F)ccc12` (centres undefined) [HALOFANTRINE], for which the Activity in test [4] and in test [5] was 100% in each case.
As for `OC(c1cc(C(F)(F)F)nc2c(C(F)(F)F)cccc12)C1CCCCN1` (centres undefined) [MEFLOQUINE], the Activity in test [4] and in test [5] was 100% each time.
